Screening results (PubChem BioAssay)
This is a sample that favours compounds with a hit; in the whole collection about 1.5% have one here.
HNF4A DNA FP: change in binding of human HNF4A to DNA, primary screen, biochemical, fluorescence polarization, FITC-DNA; 1 h; actives 0.3% (n = 360,000); AID 1224865, 2016; Hepatocyte nuclear factor 4-alpha (Homo sapiens), P41235; activity change, % at 10 µM; in the data active = activity change above about 30%, passing the limit was not always enough
Rpn11 block: Rpn11 (PSMD14) deubiquitinase inhibitors, primary screen, biochemical, fluorescence polarization, uHTS | 26S proteasome non-ATPase regulatory subunit 14 (Homo sapiens), O00487 | human 26S proteasome, Ub4-pepOG fluorescence polarization; 20S core pre-blocked with epoxomicin | inhibition, % at 20 µM | actives 0.59% (n = 360,000);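 active = inhibition at 20 µM, scaled to each plate's controls, above about 33%, limit read from the data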
Target sequence (O00487 whole entry, looked up): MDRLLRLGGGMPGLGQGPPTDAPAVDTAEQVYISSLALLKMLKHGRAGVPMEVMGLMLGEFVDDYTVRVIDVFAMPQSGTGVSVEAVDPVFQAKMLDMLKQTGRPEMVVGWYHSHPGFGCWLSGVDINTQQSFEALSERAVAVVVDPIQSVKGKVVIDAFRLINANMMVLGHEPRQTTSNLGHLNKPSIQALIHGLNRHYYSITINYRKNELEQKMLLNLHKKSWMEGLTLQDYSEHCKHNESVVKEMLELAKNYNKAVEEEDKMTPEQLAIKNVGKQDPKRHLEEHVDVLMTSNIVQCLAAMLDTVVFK
TPT1 inhibitor: Candida albicans TPT1 enzyme inhibitors, primary screen, biochemical, fluorescence polarization; tRNA 2'-phosphotransferase TPT1 (Candida albicans SC5314); recombinant caTPT1, FP RNA substrate dephosphorylation; inhibition, % at 5 µM; actives 0.81% (n = 300,000);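 active = inhibition above the mean of all tested compounds plus 3 SD, set per screening campaign, cut at about 24% in these data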;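 note: plate controls were DMSO alone for no effect and ferristatin control at 100 nM for full effect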
CSN deneddyl inh: inhibitors of CSN-mediated cullin deneddylation, primary screen, biochemical, fluorescence polarization, uHTS; actives 0.38% (n = 360,000); inhibition, % at 12.5 µM; Purified CSN, SCF-Nedd8-OG deneddylation; AID 651999, 2013;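 active = pattern-corrected inhibition above about 35%, with an unprinted fluorescence ratio check between 0.5 and 1.5, limit read from the data, passing the limit was not always enough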;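 note: 0% = enzyme with substrate and 100% = substrate without enzyme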
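Test system: purified human Csn5 enzyme expressed in HEK293T cells. Amount: 0.24 nM enzyme. Reagent: SCFSkp2-Nedd8OG substrate at 10 nM final. Schedule: 90 min incubation of compound, enzyme and substrate at room temperature. Detection: fluorescence polarization. Read-out: % inhibition of substrate cleavage by Csn5.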
TPT1 inh confirm: Candida albicans TPT1 inhibitors, confirmation, biochemical, fluorescence polarization, triplicate; shares compounds with TPT1 inhibitor; recombinant caTPT1, RNase T1 coupled; inhibition, % at 5 µM; actives 74% (n = 2,400); AID 2149, 2009;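 active = inhibition above the primary screen limit, the mean inhibition of all tested compounds plus 3 SD, cut at about 25% in these data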
RNase T1 inh: RNase T1 inhibitors, counter-screen for TPT1 inhibitor project, biochemical, fluorescence polarization; shares compounds with TPT1 inhibitor; RNase T1 cleavage, 1536-well; inhibition, % at 5 µM; actives 83% (n = 2,400);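 active = inhibition above the solvent-only control well mean plus 3 SD, limit set per screening run, cut at about 23% in these data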;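 note: plate controls were DMSO wells with enzyme for no effect and wells without RNase T1 for full effect; inhibitors block cleavage so intact labeled substrate keeps polarization high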
Target sequence (P00651 whole entry, looked up): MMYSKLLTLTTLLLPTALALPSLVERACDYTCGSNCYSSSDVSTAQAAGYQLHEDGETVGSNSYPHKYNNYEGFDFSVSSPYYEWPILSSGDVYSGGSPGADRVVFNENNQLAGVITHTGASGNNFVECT
The depositor's hits bear a star; . = no result shown; + = active, no number.

SMILES	HNF4A DNA FP	Rpn11 block	TPT1 inhibitor	CSN deneddyl inh	TPT1 inh confirm	RNase T1 inh
CNC(=O)c1c(NC(=O)c2ccc(S(=O)(=O)N3CCCc4ccccc43)cc2)sc2c1CCN(C)C2	32*	.	103*	5	79*	88*
COc1cccc2sc3ccc(NCCC4CCCN4C)cc3c(=O)c12 (centres undefined)	-13	-12	-8	-8	.	.
O=C1C=C(OCCF)CC(c2ccc(Br)cc2)O1 (centres undefined)	-1	.	.	0	.	.
Cn1ccsc1=NC(=O)c1cccc(C#N)c1	6	9	0	-3	.	.
CC(=O)c1ccc(NC(=O)CN2CCN(c3ccccc3)CC2)cc1	2	-5	1	2	.	.
COc1cc([N+](=O)[O-])ccc1NC(=O)CN(C)C	-4	3	26*	3	2	8
CC1(C(=O)O)CCCN(C(=O)C2(c3ccc(Cl)cc3)CCCC2)C1 (centres undefined)	4	-7	.	1	.	.
CCc1cc2c(=O)[nH]c(-c3ccncc3)nc2s1	5	-6	29*	-1	3	6
CCCn1c(SCC(=O)N(C)CC(=O)Nc2ccc(C)cc2)n[nH]c1=O	1	1	.	1	.	.
CCOC(=O)c1cc2nc(Nc3ccc(OC)cc3)sc2s1	18	32	39*	5	27*	40*
Cc1ccc(Cl)c(OCCN2CCc3ccccc3C2)c1	1	-2	-1	1	.	.
CC(C)(C)c1csc(NC(=O)Cc2cccs2)n1	-2	5	99*	5	11	15
CSc1nc2nc(Cl)c(Cl)nc2[nH]1	10	2	.	-1	.	.
OC(c1ccc(F)c(F)c1)c1ncc(-c2cccc(F)c2)[nH]1 (centres undefined)	4	-3	.	-4	.	.
Cc1cccc(/N=C/c2nc(-c3ccccc3Br)oc2O)n1	-1	-6	3	1	.	.
COc1cc(CC(=O)Nc2sccc2C(N)=O)cc(OC)c1OC	34*	.	76*	17	18	25*
Cc1ccccc1-n1c(SCC(=O)NC(N)=O)nc2sc(-c3ccccc3)cc2c1=O	1	8	31*	5	6	11
COC(=O)c1cnc(Nc2nc(CN)cs2)nc1C(F)(F)F	1	0	.	-3	.	.
COc1ccc(C(=O)/C=C/c2ccc(N(C)C)cc2)c(OC)c1	125	.	101*	90	103*	102*
Cc1ccc(S(=O)(=O)NCC(=O)OCC(=O)Nc2ccccc2OC(F)F)cc1	6	2	0	-4	.	.
COc1ccc(N2CCN(C(=O)c3ccc(CSc4ccccc4)cc3)CC2)cc1	-2	-8	0	-13	.	.
COc1ccc2c3c([nH]c2c1)[C@H]1C[C@H]2[C@H](C[C@@H](O)[C@H](OC)[C@H]2C(=O)O)CN1CC3	-3	-4	0	0	.	.
CC1(C(=O)NS(=O)(=O)c2ccc(Cl)cc2)CCN1C(=O)C1(c2ccc(Cl)cc2)CCC1 (centres undefined)	-1	4	.	1	.	.
N#CC1=C(SCC(=O)c2cc3ccccc3oc2=O)NC(=O)C(C#N)C12CCCC2 (centres undefined)	10	.	49*	12	30*	39*
CC1=NN(c2ccccc2)C(=O)/C1=C/C=C/C=C/N(C)C	190	.	124*	104	94*	102*
SMILES	HNF4A DNA FP	Rpn11 block	TPT1 inhibitor	CSN deneddyl inh	TPT1 inh confirm	RNase T1 inh
O=C(COc1ccc(Br)cc1)Nc1ccc(N2CCOCC2)cc1N1CCOCC1	3	1	.	15	.	.
O=C(CC1Nc2ccccc2NC1=O)c1ccccc1 (centres undefined)	.	.	73*	.	62*	73*
CC(NC(=O)CC1Nc2ccccc2NC1=O)c1ccccc1 (centres undefined)	4	16	30*	1	39*	52*
COC(=O)[C@@]1(C(C)C)N=C(c2cc(OC)c(OC)c(OC)c2)[C@]2(O1)C(=O)N(Cc1ccc(OC)cc1)c1ccc(Br)cc12	2	.	.	2	.	.
CNC(=O)C[C@H]1C(=O)N(Cc2ccccc2)C[C@@H]1Cc1ccccc1	2	-6	.	-4	.	.
CCOCCCn1c(=NC(C)=O)c(C#N)cc2c(=O)n3ccccc3nc21	-4	-6	-3	-5	.	.
CN(C)c1ccc(C(CNC(=O)c2cccs2)N(C)C)cc1 (centres undefined)	0	0	-3	-4	.	.
O=C(Nc1ccccc1C(F)(F)F)c1ccc2nccnc2c1	7	11	39*	2	7	11
CCOc1cc2c(cc1/C=C/c1noc(C)c1[N+](=O)[O-])OC(C)C2 (centres undefined)	106	.	75*	47*	73*	83*
O=C(N[C@H](CO)Cc1ccccc1)c1ccco1	-2	2	0	-3	.	.
Nc1c(C(=O)Nc2nc3ccccc3s2)sc2nc(-c3cccs3)ccc12	31	29	30*	21	27*	38*
CCN(CC)c1ccc(/C=N/NC(=O)c2cccc(S(=O)(=O)N3CCOCC3)c2)c(O)c1	7	10	41*	-4	58*	67*
Cc1cc(C(=O)COC(=O)c2ccc(F)cc2)c(C)n1C	-3	-3	.	-4	.	.
CC(C)(C)C(=O)NC(=S)NNC(=O)c1sc2ccccc2c1Cl	0	4	27*	-4	0	1
N=c1oc2cc(O)ccc2cc1C(=O)Nc1nc2ccccc2s1	31	.	65*	41	70*	75*
CCOC(=O)c1[nH]c(C)c(C(=O)Nc2ccc(C)c(Cl)c2)c1C	4	2	28*	0	6	7
Cn1c(-c2c(N)n(C3CCCC3)c3nc4ccccc4nc23)nc2ccccc21	10	14	39*	4	43*	51*
COc1ccc(/C=c2\s/c(=C/C(=O)c3ccc(C)cc3)[nH]c2=O)cc1OC	67*	.	103*	32	117*	115*
Cc1cccc(C(=O)NCCC(=O)Nc2ccc(F)c([N+](=O)[O-])c2)c1	-4	0	0	-5	.	.
CN1CCN(CCCNCc2cn(CCC#N)c3ccccc23)CC1	6	0	-2	5	.	.
CC1=CC2=NC(=O)/C(=C\c3cccn3CCOc3ccccc3C)C(=N)N2O1	2	4	-1	-2	.	.
